NPY-Y1 PAM-ag: human NPY-Y1 potentiation or agonism, primary screen | NPY-Y1 expressing cells, potentiator/agonist activation | activation, % at 3.6 µM | hit rate 0.37% among 220,000 | AID 1304; in the data active = activation above about 33%, passing the limit was not always enough;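 also: cells stimulated with NPY at EC10 then isoproterenol at EC100; 0% = low agonist plus stimulus and 100% = saturating agonist plus stimulus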
NPY-Y1 antag: antagonists of human neuropeptide Y receptor Y1; P25929; HEK293-CNG Y1 cells, membrane potential fluorescence; NPY at EC95, then isoproterenol; AID 1040; hit rate 1% among 200,000; inhibition, % at 3.6 µM;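 active = inhibition above the campaign mean inhibition of all tested compounds plus 3 SD, cut at about 20% in these data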;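 also: 0% = DMSO wells given NPY plus isoproterenol and 100% = isoproterenol alone without NPY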
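Material: Y1- and CNG-channel-expressing HEK293 cells / Probe or stimulus: NPY 25 nM then isoproterenol 1 µM plus Ro 20-1724 25 µM / Doses: 3.6 µM single dose, DMSO 0.4% / Schedule: compound incubation 1 h at room temperature, readout 45 min post-stimulation / Signal: membrane potential fluorescence / Benchmarks: isoproterenol-only wells as full block versus NPY-plus-isoproterenol wells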
NPY Y2 blocker: antagonists of human neuropeptide Y receptor Y2 | P49146 | inhibition, % at 2.7 µM | AID 793 | hit rate 0.99% among 140,000 | NPY-Y2 expressing cells, antagonist mode; in the data active = inhibition above about 17%;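 also: 0% = vehicle with agonist challenge and 100% = reference antagonist with challenge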
Target sequence (P49146 whole entry, looked up): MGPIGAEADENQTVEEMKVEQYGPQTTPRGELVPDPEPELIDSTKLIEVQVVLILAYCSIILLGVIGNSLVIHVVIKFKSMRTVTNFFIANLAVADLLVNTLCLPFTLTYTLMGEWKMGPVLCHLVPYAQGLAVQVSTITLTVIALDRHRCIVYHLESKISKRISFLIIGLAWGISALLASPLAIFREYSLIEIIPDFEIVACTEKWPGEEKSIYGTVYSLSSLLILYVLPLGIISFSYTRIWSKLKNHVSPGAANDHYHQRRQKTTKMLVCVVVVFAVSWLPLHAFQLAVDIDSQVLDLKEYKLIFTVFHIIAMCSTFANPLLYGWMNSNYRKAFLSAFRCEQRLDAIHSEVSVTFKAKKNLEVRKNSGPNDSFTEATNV
NPY-Y2 PAM-ag: human NPY-Y2 potentiation or agonism, primary screen | P49146 | cells expressing NPY-Y2, potentiator/agonist read-out | activation, % at 3.6 µM | hit rate 0.45% among 220,000; in the data active = activation above about 27%;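 also: cells stimulated with NPY near EC25 plus isoproterenol at EC100; 0% = vehicle plus submaximal agonist and 100% = vehicle plus saturating agonist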
* = called active by the depositor; x = no result given. In the library only some 1.8% were active in any assay of this set; here they are far more common.

SMILES	NPY-Y1 PAM-ag	NPY-Y1 antag	NPY Y2 blocker	NPY-Y2 PAM-ag
NC1CCN(c2c(F)cc3c(=O)c(C(=O)O)cn(C4CC4)c3c2Cl)C1 (stereo not given)	2	x	x	-3
COc1ccc(NC(C)=O)cc1NC(=O)c1ccc(C#N)cc1	18	-6	x	1
Cc1ccc(C(=O)CSc2cc(C)nc(SCC(=O)c3ccccc3)n2)cc1	-11	10	11	-6
Cc1c(C#N)c(N)nc2c3c(sc12)NC(=O)CC3c1ccc(Cl)cc1 (stereo not given)	-39	34*	42*	0
CC(C)OC(=O)c1c(N)n(CCCN2CCOCC2)c2nc3ccccc3nc12	-2	3	1	-4
CCCOc1ccc(C(=O)O/N=C(\CC)c2ccc(C)cc2)cc1	-4	1	10	-11
CCOC(=O)c1ccc(NC(=O)Cn2ncc(Cl)c(Cl)c2=O)cc1	59*	-9	1	18
O=C(c1ccc([N+](=O)[O-])cc1[N+](=O)[O-])n1cnc2ccccc21	-4	5	x	1
COc1ccc(C)cc1NC(=O)C(NC(=O)c1cc(OC)c(OC)c(OC)c1)C(C)C (stereo not given)	10	8	x	-2
O=C(NCc1cccs1)C1CC(c2ccc(Cl)cc2)=NO1 (stereo not given)	-13	0	x	-10
CCN(CC)S(=O)(=O)c1ccc(C)c(NC(=O)c2cc(C)oc2C)c1	15	20*	x	-5
COc1ccc(CCNCC(O)COc2cccc(Br)c2)cc1 (stereo not given)	75*	-1	x	63*
CCOC(=O)c1cnc(-n2nc(C)cc2C)nc1NC1CCCCC1	-146	31*	20*	1
O=C(/C=C/c1cccc([N+](=O)[O-])c1)Nn1c(-c2ccccc2F)nc2ccccc2c1=O	-89	46*	66*	-19
Clc1ccc(COn2c(-c3ccccc3)nc3ccccc32)cc1	-111	54*	37*	-77
CCc1ccc2c(CN3CCc4ccccc43)cc(=O)oc2c1	-2	22*	22*	-9
Cc1ccc2c(CSc3nnc4ccccn34)cc(=O)oc2c1C	10	0	4	-8
Cc1ccc(Cl)cc1N1CCN(CC(O)COC(C)C)CC1 (stereo not given)	2	x	x	-13
COC(=O)Cn1c2ccc(F)cc2c2nc(C)sc21	-4	2	2	2
CN1CCN(C(=O)C2CCN(c3ncc(C(F)(F)F)cc3Cl)CC2)CC1	-3	-3	x	-4
Cc1ccc(/C=C/C(=O)NCCCc2ccccc2)cc1	-51	37*	34*	-34
Cc1cccc(NS(=O)(=O)c2ccc(NC(=O)CN(c3cc([N+](=O)[O-])ccc3C)S(C)(=O)=O)cc2)c1	50*	-13	-5	42*
COc1ccc(N(C(C)=O)S(=O)(=O)c2cccc3cccnc23)cc1	-7	-3	-1	-14
Cc1ccc(OCC(=O)O/N=C(\N)Cc2ccc(Cl)cc2)cc1	-56	22*	21*	-21
Cc1ccc(CNCC(O)(c2ccc(F)cc2)c2ccc(F)cc2)cc1	-59	23*	19*	-31
SMILES	NPY-Y1 PAM-ag	NPY-Y1 antag	NPY Y2 blocker	NPY-Y2 PAM-ag
COC(=O)CSc1nc(N)c2c3c(sc2n1)C(c1ccccc1)SC(c1ccccc1)C3 (stereo not given)	81*	-13	0	56*
CC(C)C(=O)N1CCN(c2ccccc2NC(=O)Cc2ccc(Cl)cc2)CC1	-6	44*	20*	-6
OCCNCc1cc(Br)ccc1OCc1ccc(Cl)cc1Cl	-94	43*	28*	-47
CCOC(=O)C(C)(C)N(Cc1ccc(Cl)cc1)S(=O)(=O)c1ccc(Cl)c([N+](=O)[O-])c1	65*	-12	1	66*
CCOC(=O)C(=CNNc1cccc(Cl)c1)C(=O)OCC	62*	x	x	54*
Cc1ccc(S(=O)(=O)N=S(CCO)CCO)cc1	-4	-1	0	-4
Cn1c(=O)c2c(nc(NCCCN3CCOCC3)n2Cc2ccc(Cl)c(Cl)c2)n(C)c1=O	-41	20*	23*	-15
CN1CCN(c2ccc(NC(=O)c3ccc(-c4ccc(Br)cc4)o3)cc2)CC1	41*	0	x	32*
N=c1c2c(-c3ccccc3)c(-c3ccccc3)n(Cc3ccco3)c2ncn1Cc1ccco1	33	22*	32*	22
CCC(CC)C1C(C#N)=C(N)Oc2n[nH]c(C)c21 (stereo not given)	14	-6	2	2
CCC(C)(C)NC(=O)C(c1ccc(C)cc1)N(Cc1ccco1)C(=O)Cn1nnc2ccccc21 (stereo not given)	-122	25*	61*	-22
O=C(CNS(=O)(=O)c1cccc(Cl)c1)Nc1ccc(-c2nc3ccccc3s2)cc1	29	-7	-2	-1
CC1CCC(C(C)C)C(OC(=O)Cn2c(-c3ccc(F)cc3)[n+](C)c3ccccc32)C1 (stereo not given)	-47	61*	46*	-11
CN1C(=O)C2(C(C#N)=C(N)Oc3n[nH]c(-c4ccc(Cl)cc4)c32)c2ccccc21 (stereo not given)	40*	-9	-1	43*
OC(COc1ccc(C2C=CCC2)cc1)CN1CCCCC1 (stereo not given)	60*	-8	1	73*
COc1ccccc1-c1ccc(SCc2ccc(C)cc2)nn1	-25	21*	x	-22
COc1ccc(C2c3c(oc4ccc(Cl)cc4c3=O)C(=O)N2CCN2CCOCC2)cc1 (stereo not given)	10	x	x	-6
CCCN(CCC)S(=O)(=O)c1ccc(Cl)c([N+](=O)[O-])c1	77*	-13	x	77*
CCc1ccc2[nH]c(=O)c(CN(Cc3ccccc3OC)Cc3nnnn3Cc3ccco3)cc2c1	-2	13	19*	7
CCn1c(SCc2ccc(C#N)cc2)nnc1-c1cccc(Cl)c1	-24	4	5	-2
c1ccc(-c2ccccc2OCCCN2CCCCC2)cc1	13	28*	18*	-6
O=C(c1ccccc1)c1ccc(OCC(O)CN2CCCCC2)cc1 (stereo not given)	3	6	5	-20
CCCC(CCC(=O)Nc1ccn(-c2ccccc2)n1)C(=O)O (stereo not given)	-21	x	x	-14
CCOC(=O)c1cc(-c2ccc(OC)cc2)nc2c1c(C)nn2CCC#N	-22	26*	20*	-17
CN(C)c1nc(NCc2ccccc2)nc(SCC(=O)Nc2ccccc2)n1	-22	7	16	-24
COc1cc2c(cc1NC(=O)c1cccnc1)CCCC2	-13	-6	0	6
Cc1nc2cc(F)ccc2n1C1CCN(S(=O)(=O)c2ccccc2)CC1	21	0	-2	14
O=C(Nc1cc(Cl)cc(Cl)c1)C(c1ccccc1)N1CCCCC1 (stereo not given)	-32	30*	20*	-3
